Experimental data reported in ChEMBL document CHEMBL1151166, “Structures of new sesquiterpenes and hepatoprotective constituents from the Egyptian herbal medicine Cyperus longus” (J Nat Prod, 2004).

Columns and labels:
[1] = test system: Hepatocyte; experiment: Hepatoprotective activity in ddY mouse hepatocytes assessed as inhibition of D-galactosamine-induced cytotoxicity at 3 uM after 44 hrs by MTT assay relative to control; format: functional
In short: (§1)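 Cells then exposed to D-GalN (2 mM) plus test sample for 44 h. MTT was added for 4 h. Formazan was dissolved in acidic 2-propanol and read at 562 nm (reference 660 nm). Inhibition (%) = (sample − control)/(normal − control) × 100. Values are means ± SEM.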

[2] = test system: Hepatocyte; experiment: Hepatoprotective activity in ddY mouse hepatocytes assessed as inhibition of D-galactosamine-induced cytotoxicity at 10 uM after 44 hrs by MTT assay relative to control; format: functional; in short: as §1
[3] = test system: Hepatocyte; experiment: Hepatoprotective activity in ddY mouse hepatocytes assessed as inhibition of D-galactosamine-induced cytotoxicity at 100 uM after 44 hrs by MTT assay relative to control; format: functional; in short: as §1
[4] = test system: Hepatocyte; experiment: Hepatoprotective activity in ddY mouse hepatocytes assessed as inhibition of D-galactosamine-induced cytotoxicity at 30 uM after 44 hrs by MTT assay relative to control; format: functional; in short: as §1
[5] = test system: Hepatocyte; experiment: Hepatoprotective activity in ddY mouse hepatocytes assessed as inhibition of D-galactosamine-induced cytotoxicity after 44 hrs by MTT assay relative to control; format: functional, cell-based; in short: as §1

For `C/C1=C\CC(C)(C)[C@@H](O)[C@H]2C[C@@]2(C)[C@@H](O)CC1`, which inhibition at 3 µM [1] is on record?
Its inhibition at 3 µM is 5.9%.

And the inhibition at 10 µM [2]?
The inhibition at 10 µM was 16.6%.

And the inhibition at 100 µM [3]?
Its inhibition at 100 µM is 54.8%.

And the inhibition at 30 µM [4]?
Its inhibition at 30 µM is 37.3%.

And the IC50 [5]?
Its IC50 is 70 µM.

`C=C(C)C(CC[C@H](C)O)CC1=C(C)CCC1=O` (stereo partly specified) [CYPERUSOL B1] was tested. Which inhibition at 3 µM [1] did it give?
Its inhibition at 3 µM is 3%.

And the inhibition at 10 µM [2]?
Its inhibition at 10 µM is 20.4%.

What about the inhibition at 100 µM [3] of the same compound?
Its inhibition at 100 µM is 34.7%.

What about the inhibition at 30 µM [4] of the same compound?
Its inhibition at 30 µM is 22.7%.

With `C=C1C/C=C/C(C)(C)C[C@@H](O)/C(C)=C\C[C@@H]1O` as the compound, how does the inhibition at 3 µM [1] read?
The inhibition at 3 µM was 11.6%.

And the inhibition at 10 µM [2]?
Its inhibition at 10 µM is 25.6%.

And the inhibition at 100 µM [3]?
Its inhibition at 100 µM is 80.8%.

What about the inhibition at 30 µM [4] of the same compound?
The inhibition at 30 µM was 47.5%.

What about the IC50 [5] of the same compound?
Its IC50 is 27 µM.

For `CC1(C)C[C@@H]2[C@@H]1CC[C@@]1(C)C[C@]2(O)CC[C@@H]1O`, which inhibition at 3 µM [1] is on record?
Its inhibition at 3 µM is 6.3%.

And the inhibition at 10 µM [2]?
Its inhibition at 10 µM is 16.8%.

What about the inhibition at 100 µM [3] of the same compound?
Its inhibition at 100 µM is 51.7%.

And the inhibition at 30 µM [4]?
The inhibition at 30 µM was 26.7%.

And the IC50 [5]?
The IC50 was 100 µM.

Which results are given for `C=C(C)[C@@H]1CC[C@](C)(O)C2=C(C1)[C@](C)(O)CC2=O` [CYPERUSOL A1]?
inhibition at 3 µM [1]: 2.2%; inhibition at 10 µM [2]: 5.6%; inhibition at 100 µM [3]: 16.5%; inhibition at 30 µM [4]: 9.5%

How did the inhibition at 3 µM [1] turn out when `CC1(C)CC2[C@H]1CC[C@@]1(C)OC[C@]2(O)CC[C@@H]1O` (stereo partly specified) was run?
Its inhibition at 3 µM is 12.5%.

What about the inhibition at 10 µM [2] of the same compound?
The inhibition at 10 µM was 14.3%.

What about the inhibition at 100 µM [3] of the same compound?
Its inhibition at 100 µM is 36.4%.

What about the inhibition at 30 µM [4] of the same compound?
The inhibition at 30 µM was 24.8%.

Which results are given for `C=C(C)[C@@H]1CC[C@]2(C)C(=C(C)C(=O)C[C@H]2O)C1` [LIGUCYPERONOL]?
inhibition at 3 µM [1]: 5.5%; inhibition at 10 µM [2]: 13.9%; inhibition at 100 µM [3]: 46.7%; inhibition at 30 µM [4]: 12.6%

With `C=C(C)[C@@H]1CC[C@@H](C)[C@@]2(O)CC(=O)C(C)=C2C1` as the compound, how does the inhibition at 3 µM [1] read?
Its inhibition at 3 µM is -4.5%.

What about the inhibition at 10 µM [2] of the same compound?
The inhibition at 10 µM was -1.1%.

And the inhibition at 100 µM [3]?
The inhibition at 100 µM was 58%.

And the inhibition at 30 µM [4]?
Its inhibition at 30 µM is 13.5%.

And the IC50 [5]?
The IC50 was 83 µM.

For `CC1=CCC(C(C)(C)O)CC1O` (stereo unspecified) [SOBREROL], which inhibition at 3 µM [1] is on record?
Its inhibition at 3 µM is 5.5%.

And the inhibition at 10 µM [2]?
The inhibition at 10 µM was 8.9%.

And the inhibition at 100 µM [3]?
Its inhibition at 100 µM is 23.7%.

And the inhibition at 30 µM [4]?
The inhibition at 30 µM was 15.9%.

For `CC1=C[C@H]2[C@H](C(C)C)CC[C@](C)(O)[C@H]2C[C@H]1O`, which inhibition at 3 µM [1] is on record?
The inhibition at 3 µM was -2.3%.

And the inhibition at 10 µM [2]?
Its inhibition at 10 µM is 3.7%.

What about the inhibition at 100 µM [3] of the same compound?
Its inhibition at 100 µM is 15.2%.

What about the inhibition at 30 µM [4] of the same compound?
Its inhibition at 30 µM is 9.3%.

What does the source list for `CC(C)(O)[C@@H]1CC=C(CO)CC1`?
inhibition at 3 µM [1]: -1.5%; inhibition at 10 µM [2]: 1.7%; inhibition at 100 µM [3]: 53.3%; inhibition at 30 µM [4]: 16.7%; IC50 [5]: 90 µM

For `C=C(C)C(CC[C@@H](C)O)CC1=C(C)CCC1=O` (stereo partly specified) [CYPERUSOL B2], which inhibition at 3 µM [1] is on record?
Its inhibition at 3 µM is 4.4%.

What about the inhibition at 10 µM [2] of the same compound?
Its inhibition at 10 µM is 6.5%.

What about the inhibition at 100 µM [3] of the same compound?
Its inhibition at 100 µM is 19.9%.

And the inhibition at 30 µM [4]?
The inhibition at 30 µM was -1.4%.

Which inhibition at 3 µM [1] does the source give for `C=C(C)[C@@H]1CC[C@](C)(O)[C@H]2CC[C@](C)(O)[C@H]2C1` [GUAIDIOL] here?
The inhibition at 3 µM was 2.6%.

What about the inhibition at 10 µM [2] of the same compound?
The inhibition at 10 µM was 10.4%.

And the inhibition at 100 µM [3]?
The inhibition at 100 µM was 35.4%.

What about the inhibition at 30 µM [4] of the same compound?
Its inhibition at 30 µM is 20.3%.

With `CC1(C)C[C@H](O)[C@]23CC[C@@H](O)[C@@](C)(CC[C@@H]12)C3` [CLOVANEDIOL] as the compound, how does the inhibition at 3 µM [1] read?
Its inhibition at 3 µM is 3.6%.

And the inhibition at 10 µM [2]?
Its inhibition at 10 µM is 13.6%.

What about the inhibition at 100 µM [3] of the same compound?
Its inhibition at 100 µM is 40.2%.

And the inhibition at 30 µM [4]?
Its inhibition at 30 µM is 32.3%.

What does the source list for `C=C(C)[C@@H]1CC[C@@]2(C)[C@H](O)CC[C@@](C)(O)[C@@H]2C1` [CYPERUSOL C]?
inhibition at 3 µM [1]: 6.3%; inhibition at 10 µM [2]: 8.1%; inhibition at 100 µM [3]: 29.9%; inhibition at 30 µM [4]: 28.4%

`CC1(C)CC2[C@H]1CC[C@@]1(C)O[C@]2(CO)CC[C@H]1O` (stereo partly specified) was tested. Which inhibition at 3 µM [1] did it give?
The inhibition at 3 µM was 5.7%.

And the inhibition at 10 µM [2]?
The inhibition at 10 µM was 10.4%.

What about the inhibition at 100 µM [3] of the same compound?
Its inhibition at 100 µM is 45.9%.

And the inhibition at 30 µM [4]?
Its inhibition at 30 µM is 19.9%.

How did the inhibition at 3 µM [1] turn out when `C=C(C)C(CCC(C)=O)CC1=C(C)CCC1=O` (stereo unspecified) [MANDASSIDIONE] was run?
Its inhibition at 3 µM is -0.1%.

What about the inhibition at 10 µM [2] of the same compound?
The inhibition at 10 µM was 7.7%.

And the inhibition at 100 µM [3]?
The inhibition at 100 µM was 21.6%.

And the inhibition at 30 µM [4]?
The inhibition at 30 µM was 14.7%.

How did the inhibition at 3 µM [1] turn out when `CC1(C)C[C@@H]2O[C@@]2(C)CC[C@H]2O[C@]2(C)C[C@@H]2O[C@H]21` was run?
The inhibition at 3 µM was 6.9%.

What about the inhibition at 10 µM [2] of the same compound?
The inhibition at 10 µM was 9.7%.

And the inhibition at 100 µM [3]?
The inhibition at 100 µM was 51.1%.

What about the inhibition at 30 µM [4] of the same compound?
The inhibition at 30 µM was 25.7%.

And the IC50 [5]?
Its IC50 is 95 µM.

`COc1cc(C2Oc3cc([C@H]4Oc5cc(O)cc(O)c5C(=O)[C@@H]4O)ccc3OC2CO)ccc1O` (stereo partly specified) [SILIBININ] was tested. Which inhibition at 3 µM [1] did it give?
Its inhibition at 3 µM is 4.8%.

And the inhibition at 10 µM [2]?
The inhibition at 10 µM was 7.7%.

What about the inhibition at 100 µM [3] of the same compound?
The inhibition at 100 µM was 77%.

What about the inhibition at 30 µM [4] of the same compound?
The inhibition at 30 µM was 45.2%.

What about the IC50 [5] of the same compound?
The IC50 was 41 µM.

`CC1(C)C[C@H]2[C@H]1[C@H]1C[C@@]1(C)[C@H](O)CC[C@]2(C)O` [TRICYCLOHUMULADIOL] was tested. Which inhibition at 3 µM [1] did it give?
Its inhibition at 3 µM is 10.9%.

And the inhibition at 10 µM [2]?
Its inhibition at 10 µM is 16.1%.

What about the inhibition at 100 µM [3] of the same compound?
Its inhibition at 100 µM is 37.7%.

And the inhibition at 30 µM [4]?
Its inhibition at 30 µM is 22.1%.

Which inhibition at 3 µM [1] does the source give for `C=C(C)[C@@H]1CC[C@@H](C)[C@]2(O)CC[C@](C)(O)C(=O)[C@@H]12` [CYPERUSOL D] here?
The inhibition at 3 µM was -3.6%.

And the inhibition at 10 µM [2]?
The inhibition at 10 µM was 2.6%.

What about the inhibition at 100 µM [3] of the same compound?
The inhibition at 100 µM was 46.1%.

What about the inhibition at 30 µM [4] of the same compound?
Its inhibition at 30 µM is 31.9%.
